Results: ChEMBL document CHEMBL4811317, “Inhibitory activities of anthraquinone and xanthone derivatives against transthyretin amyloidogenesis” (Bioorg Med Chem, 2021)
pIC50: −log10 of the molar value. Values after ≈ are worked out from the molar mass of the structure shown. Active and inactive are the calls of the source. The calls are words filed in the database; no cut-off is given here.

What was measured:
[1] = biological target: Transthyretin (Homo sapiens, UniProt P02766, V50M); assay: Inhibition of acid-mediated aggregation of TTR V30M mutant (unknown origin) expressed in Escherichia coli pretreated for 30 mins at pH 7 followed by protein dilution in acetate buffer and further incubated for 96 hrs at pH 4.6 by thioflavin-T fluorescence assay
[2] = Tmax in Sprague-Dawley rat at 1 mg/kg, po measured up to 8 hrs by LC-MS/MS analysis; assay type: ADME, organism-based; conditions: in vivo
Method in brief: (§1)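 Male Sprague Dawley rats (7 weeks old, n = 2) given compound in 10% DMSO/0.1 M phosphate pH 8.5, i.v. or p.o. Caudal-vein blood at 5 min (i.v.), 15, 30 min, 1, 2, 4, 8 h; plasma precipitated with acetonitrile/IS, LC-MS/MS. Non-compartmental analysis; bioavailability = AUC∞(p.o.)/AUC∞(i.v.).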

[3] = biological target: Transthyretin (Homo sapiens) (UniProt P02766); assay: Binding affinity to TTR V30M mutant (unknown origin) expressed in Escherichia coli by isothermal titration calorimetry
[4] = Volume of distribution at steady state in Sprague-Dawley rat at 1 mg/kg, iv measured up to 8 hrs by LC-MS/MS analysis; assay type: ADME, organism-based; conditions: in vivo, read-out: Vdss; method in brief: as §1
[5] = Protein binding in Sprague-Dawley rat plasma assessed as unbound fraction at 1 uM measured after 4 hrs by equilibrium dialysis assay; assay type: ADME, cell-free
Method in brief: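 Rat plasma spiked at 1 μM, equilibrium dialysis (8K MWCO) against 0.1 M phosphate pH 7.4 for 4 h at 37 °C, 1000 rpm. Unbound fraction = buffer/plasma concentration ratio. At least two technical replicates.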

[6] = Bioavailability in Sprague-Dawley rat at 1 mg/kg, iv measured up to 8 hrs by LC-MS/MS analysis; assay type: ADME, organism-based; conditions: in vivo; method in brief: as §1
[7] = Metabolic stability in Sprague-Dawley rat liver microsomes assessed as residual rate at 1 uM measured after 30 mins by LC-MS/MS analysis; assay type: ADME, Microsome; conditions: read-out: Stabilty
[8] = Aqueous solubility of the compound in pH 6.8 JP2 fluid measured after 4 hrs by HPLC-UV analysis; assay type: physicochemical
Method in brief: (§2)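 Test compound diluted from 10 mM DMSO stock 2:165 into JP 1st fluid (pH 1.2) or JP 2nd fluid (pH 6.8); mixed 4 h at 37 °C with rotation at 1000 rpm, then filtered through 0.45 μm PVDF by centrifugation. At least two technical replicates.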

[9] = Metabolic stability in Sprague-Dawley rat liver microsomes assessed as residual rate at 1 uM preincubated for 5 mins followed by NADPH addition and measured after 30 mins by LC-MS/MS analysis; assay type: ADME, Microsome; conditions: time 35 min, read-out: Stabilty
Method in brief: (§3)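 Rat liver microsomes 0.2 mg/mL with 1 μM compound, 1 mM EDTA, 0.1 M phosphate pH 7.4; 5 min preincubation, then 1 mM NADPH (final) added, 30 min at 37 °C, 60 rpm. Quenched in cold acetonitrile/internal standard, supernatant by LC-MS/MS against time zero. CLint scaled with 44.8 mg protein/g liver, 40.0 g liver/kg. At least two technical replicates.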

[10] = Aqueous solubility of the compound in pH 1.2 JP1 fluid measured after 4 hrs ny HPLC-UV analysis; assay type: physicochemical; method in brief: as §2
[11] = Permeability of the compound at 10 uM measured after 4 hrs by PAMPA based LC-MS analysis; assay type: ADME; conditions: read-out: permeability
Method in brief: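 PAMPA on pre-coated plates: donor 10 μM compound in 5% DMSO/0.1 M phosphate pH 6.4, acceptor 5% DMSO/0.1 M phosphate pH 7.4; 4 h at 37 °C without agitation. Donor, acceptor and initial donor solutions quantified by LC-MS/MS; recovery above 90%. Antipyrine, metoprolol, sulfasalazine as references. At least two technical replicates.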

[12] = AUC infinity in Sprague-Dawley rat at 1 mg/kg, iv measured up to 8 hrs by LC-MS/MS analysis; assay type: ADME, organism-based; parameters: route intravenous, dose 1 mg/kg, time <=8; conditions: in vivo
[13] = Cmax in Sprague-Dawley rat at 1 mg/kg, po measured up to 8 hrs by LC-MS/MS analysis; assay type: ADME, organism-based; parameters: route oral, dose 1 mg/kg, time <=8; conditions: in vivo; method in brief: as §1
[14] = Elimination half life in Sprague-Dawley rat at 1 mg/kg, po measured up to 8 hrs by LC-MS/MS analysis; assay type: ADME, organism-based; conditions: in vivo, read-out: beta t1/2 (converted); method in brief: as §1
[15] = AUC infinity in Sprague-Dawley rat at 1 mg/kg, po measured up to 8 hrs by LC-MS/MS analysis; assay type: ADME, organism-based; parameters: route oral, dose 1 mg/kg, time <=8; conditions: in vivo
[16] = Elimination half life in Sprague-Dawley rat at 1 mg/kg, iv measured up to 8 hrs by LC-MS/MS analysis; assay type: ADME, organism-based; conditions: in vivo, read-out: beta t1/2 (converted); method in brief: as §1
[17] = Total clearance in Sprague-Dawley rat at 1 mg/kg, iv measured up to 8 hrs by LC-MS/MS analysis; assay type: ADME, organism-based; conditions: in vivo; method in brief: as §1
[18] = Intrinsic clearance in Sprague-Dawley rat liver microsomes at 1 uM preincubated for 5 mins followed by NADPH addition and measured after 30 mins by LC-MS/MS analysis; assay type: ADME, Microsome; conditions: time 35 min, read-out: CLH; method in brief: as §3
[19] = Cmax in Sprague-Dawley rat at 1 mg/kg, iv measured up to 8 hrs by LC-MS/MS analysis; assay type: ADME, organism-based; parameters: route intravenous, dose 1 mg/kg, time <=8; conditions: in vivo; method in brief: as §1

Q: With `Cc1ccc2oc3ccccc3c(=O)c2c1` as the compound, how does the pIC50 [1] read?
A: < 4.00

Q: With `COc1cccc2c1C(=O)c1c(O)c3c(c(O)c1C2=O)C[C@@](O)(C(C)=O)C[C@@H]3O[C@H]1C[C@H](N)[C@H](O)[C@H](C)O1` [DAUNORUBICIN] as the compound, how does the pIC50 [1] read?
A: < 4.00

Q: With `CC(=O)Oc1cccc2c1C(=O)c1c(OC(C)=O)cc(C(=O)O)cc1C2=O` [DIACEREIN] as the compound, how does the pIC50 [1] read?
A: 5.27

Q: With `O=C(O)c1ccc2c(=O)c3cc(Cl)ccc3oc2c1` as the compound, how does the pIC50 [1] read?
A: 5.00

Q: With `CCOc1cccc2c1C(=O)c1ccc(C(=O)O)cc1C2=O` as the compound, how does the pIC50 [1] read?
A: 4.66

Q: With `O=C(O)c1ccc2oc3ccc(Cl)cc3c(=O)c2c1` as the compound, how does the pIC50 [1] read?
A: 4.92

Q: With `O=C(O)c1cc(F)c2c(c1)C(=O)c1ccccc1C2=O` as the compound, how does the pIC50 [1] read?
A: 4.62

Q: With `O=C(O)c1ccc2c(=O)c3ccc(Cl)cc3oc2c1` as the compound, how does the pIC50 [1] read?
A: 4.89

Q: With `CC(C)=CCc1c(O)cc2oc3cc(O)c(O)c(CC=C(C)C)c3c(=O)c2c1O` as the compound, how does the pIC50 [1] read?
A: 5.00

Q: With `Cc1cc(O)c2c(c1)C(=O)c1cccc(O)c1C2=O` [CHRYSOPHANOL] as the compound, how does the pIC50 [1] read?
A: < 4.00

Q: With `O=C(O)c1cc(O)c2c(c1)C(=O)c1cccc(O)c1C2=O` [RHEIN] as the compound, how does the pIC50 [1] read?
A: 4.92

Q: Which results are given for `O=C(O)c1cc(Cl)c2oc3ccccc3c(=O)c2c1`?
A: pIC50 [1]: 5.17; Tmax [2]: 2 h; Activity [3]: Active; Vd [4]: 0.164 L/kg; fraction unbound at 4 h, 1 µM [5]: 0.017; bioavailability [6]: 69.8%; remaining at 0.5 h, 1 µM [7]: 88%; solubility at 4 h [8]: > 100 µM; remaining at 0.5 h, 1 µM [9]: 88%; solubility at 4 h [10]: 2.9 µM (≈ 0.797 µg/mL); Papp at 4 h, 10 µM [11]: 17 ×10⁻⁶ cm/s; AUC(0-inf) [12]: 13200 ng·h/mL; Cmax [13]: 1120 ng/mL; half-life [14]: 5 h; AUC(0-inf) [15]: 9190 ng·h/mL; half-life [16]: 1.7 h; clearance [17]: 1.27 mL/min/kg; CLint scaled at 1 µM [18]: 37.9 mL/min/kg; Cmax [19]: 8650 ng/mL

Q: With `O=C1c2cccc(O)c2C(=O)c2cccc(O)c21` [ANTHRARUFIN] as the compound, how does the pIC50 [1] read?
A: < 4.00

Q: With `O=C(O)c1ccc2c(c1)C(=O)c1cccc(O)c1C2=O` as the compound, how does the pIC50 [1] read?
A: 4.30

Q: With `COc1cc(O)c2c(c1)C(=O)c1cc(C)cc(O)c1C2=O` [PHYSCION] as the compound, how does the pIC50 [1] read?
A: < 4.00

Q: With `Cc1cc(C(=O)O)cc2c(=O)c3ccccc3oc12` as the compound, how does the pIC50 [1] read?
A: 5.19

Q: And the Tmax [2]?
A: 0.25 h

Q: And the Activity [3]?
A: Active

Q: What about the Vd [4] of the same compound?
A: 0.148 L/kg

Q: And the fraction unbound at 4 h, 1 µM [5]?
A: 0.0073

Q: What about the bioavailability [6] of the same compound?
A: 34.9%

Q: What about the remaining at 0.5 h, 1 µM [7] of the same compound?
A: 88%

Q: What about the solubility at 4 h [8] of the same compound?
A: > 100 µM

Q: And the remaining at 0.5 h, 1 µM [9]?
A: 88%

Q: And the solubility at 4 h [10]?
A: 2 µM (≈ 0.508 µg/mL)

Q: What about the Papp at 4 h, 10 µM [11] of the same compound?
A: 18 ×10⁻⁶ cm/s

Q: What about the AUC(0-inf) [12] of the same compound?
A: 7520 ng·h/mL

Q: What about the Cmax [13] of the same compound?
A: 476 ng/mL

Q: And the half-life [14]?
A: 4.4 h

Q: And the AUC(0-inf) [15]?
A: 2620 ng·h/mL

Q: And the half-life [16]?
A: 2.4 h

Q: What about the clearance [17] of the same compound?
A: 2.22 mL/min/kg

Q: What about the CLint scaled at 1 µM [18] of the same compound?
A: 35.7 mL/min/kg

Q: What about the Cmax [19] of the same compound?
A: 19200 ng/mL

Q: With `O=C(O)c1ccc2c(c1)C(=O)c1c(Cl)c(Cl)c(Cl)c(Cl)c1C2=O` as the compound, how does the pIC50 [1] read?
A: 4.68

Q: With `Oc1ccc(O)c2c(O)c3ccccc3c(O)c12` as the compound, how does the pIC50 [1] read?
A: < 4.00

Q: With `Nc1ccc(O)c2c1C(=O)c1c(O)c(S(=O)(=O)O)cc(N)c1C2=O` as the compound, how does the pIC50 [1] read?
A: < 4.00

Q: With `O=C1c2cccc(O)c2C(=O)c2c(O)cc(CO)cc21` [ALOE-EMODIN] as the compound, how does the pIC50 [1] read?
A: < 4.00

Q: With `O=C(O)c1cc(Cl)c2oc3c(Cl)cccc3c(=O)c2c1` as the compound, how does the pIC50 [1] read?
A: 5.04

Q: With `O=C(O)c1ccc2oc3cc(Cl)ccc3c(=O)c2c1` as the compound, how does the pIC50 [1] read?
A: < 4.00
